In ChEMBL document CHEMBL3525935, “Inhibition of P-glycoprotein leads to improved oral bioavailability of compound K, an anticancer metabolite of red ginseng extract produced by gut microflora” (Drug Metab Dispos, 2012):
Calls of active or inactive are those of the source. The rule behind the calls is not given here.

What was measured:
[1] = system: LM1; test: Cytotoxicity against mouse LM1 cells assessed as cell growth inhibition upto 100 uM after 48 hrs by MTT assay; type: functional, cell-based
Method in brief: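 LM1 cells, a metastatic line derived from A/J mice, grown in DMEM with 10% FBS, 2 mM glutamine, penicillin/streptomycin and 1% nonessential amino acids. Seeded at 5×10^3 cells/well in 96-well plates, fed daily, and used 2–3 days after seeding.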

[2] = Cmax in wildtype FVB mouse at 10 mg/kg, po; type: ADME, organism-based; design: dose 10 mg/kg, route oral; conditions: in vivo
Method in brief: (§1)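 Male mice aged 6–10 weeks, MDR1a/b knockout or wild-type FVB, fasted overnight. Single 10 mg/kg gavage dose in an oral suspending vehicle. Ten timed tail-snip blood samples (20–25 μl) were taken under isoflurane. Blood levels were measured by UPLC-MS; the standard curve spanned 19.5 nM–10 μM, with LLOQ 9.8 nM. Five mice per group; mean ± S.D.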

[3] = Half life in MDR1a/b(-/-) FVB mouse at 10 mg/kg, po; type: ADME, organism-based; design: dose 10 mg/kg, route oral; conditions: in vivo; method in brief: as §1
[4] = Drug elimination rate in MDR1a/b(-/-) FVB mouse at 10 mg/kg, po; type: ADME, organism-based; design: dose 10 mg/kg, route oral; conditions: in vivo; method in brief: as §1
[5] = Permeability across apical to basolateral side in MDCK2 cells at 2 uM; type: ADME, cell-based, Canis lupus familiaris, MDCK-II; conditions: dog, MDCK; read-out: permeability
Method in brief: (§2)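 Monolayers of Caco-2 (TC7; TEER >445 Ω/cm² for quality control), parental MDCKII, or MDR1-MDCKII cells. Bidirectional transport of 2 μM substrate in HBSS, pH 7.4 on both sides. Outputs were Pa-b, Pb-a and efflux ratio Pb-a/Pa-b, plus mass-balance recovery. Intracellular amount was measured at the end of transport and normalised to lysate protein (BCA). Three independent experiments.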

[6] = Mean residence time (infinity) in wildtype FVB mouse at 10 mg/kg, po; type: ADME, organism-based; design: dose 10 mg/kg, route oral; conditions: in vivo; method in brief: as §1
[7] = Tmax in MDR1a/b(-/-) FVB mouse at 10 mg/kg, po; type: ADME, organism-based; design: dose 10 mg/kg, route oral; conditions: in vivo; method in brief: as §1
[8] = AUC (0 to time) in wildtype FVB mouse at 10 mg/kg, po; type: ADME, organism-based; design: dose 10 mg/kg, route oral; conditions: plasma; method in brief: as §1
[9] = Drug uptake in human Caco2 cells assessed as intracellular level measured per mg of protein at 2 uM; type: ADME, cell-based; conditions: caco-2, 2 µM; method in brief: as §2
[10] = Drug uptake in human Caco2 cells assessed as intracellular level measured per mg of protein at 2 uM in presence of 20 uM cyclosporine A P-gp inhibitor; type: ADME, cell-based; conditions: caco-2, 2 µM
Method in brief: (§3)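 Caco-2 (TC7) monolayers, 2 μM substrate transported in HBSS at pH 7.4. Cyclosporine A (20 μM) or verapamil (50 μM) was added to the apical side. Intracellular amount was measured at the end of transport and normalised to lysate protein (BCA), in nmol/mg. Three independent experiments.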

[11] = system: MDR1; test: Permeability across apical to basolateral side in MDCK2-MDR1 cells at 2 uM; type: ADME, cell-based, Canis lupus familiaris, MDCK-II; conditions: dog, MDCK-MDR1; read-out: permeability; method in brief: as §2
[12] = Drug uptake in MDCK2 cells assessed as intracellular level measured per mg of protein at 2 uM; type: ADME, cell-based, Canis lupus familiaris; conditions: dog, mdck-ii; method in brief: as §2
[13] = Tmax in wildtype FVB mouse at 10 mg/kg, po; type: ADME, organism-based; design: dose 10 mg/kg, route oral; conditions: in vivo; method in brief: as §1
[14] = Mean residence time (infinity) in MDR1a/b(-/-) FVB mouse at 10 mg/kg, po; type: ADME, organism-based; design: dose 10 mg/kg, route oral; conditions: in vivo; method in brief: as §1
[15] = AUC (0 to time) in MDR1a/b(-/-) FVB mouse at 10 mg/kg, po; type: ADME, organism-based; design: dose 10 mg/kg, route oral; conditions: plasma; method in brief: as §1
[16] = Permeability across basolateral to apical side in MDCK2 cells at 2 uM; type: ADME, cell-based, Canis lupus familiaris, MDCK-II; conditions: dog, MDCK; read-out: permeability; method in brief: as §2
[17] = Oral bioavailability in rat; type: ADME, organism-based; conditions: in vivo
[18] = Permeability across basolateral to apical side in human Caco2 cells at 2 uM; type: ADME, cell-based; conditions: Caco-2, read-out: permeability; method in brief: as §2
[19] = AUC (0 to infinity) in wildtype FVB mouse at 10 mg/kg, po; type: ADME, organism-based; design: time infinity, dose 10 mg/kg, route oral; conditions: plasma; method in brief: as §1
[20] = Drug recovery in human Caco2 cells at 2 uM; type: ADME, cell-based; conditions: Caco-2, read-out: Drug recovery; method in brief: as §2
[21] = Drug recovery in MDCK2 cells at 2 uM; type: ADME, cell-based, Canis lupus familiaris, MDCK-II; conditions: dog, MDCK; read-out: Drug recovery; method in brief: as §2
[22] = Efflux ratio of permeability from basolateral to apical side over apical to basolateral side in MDCK2 cells at 2 uM; type: ADME, cell-based, Canis lupus familiaris, MDCK-II; conditions: dog, MDCK; method in brief: as §2
[23] = Drug uptake in MDCK2-MDR1 cells assessed as intracellular level measured per mg of protein at 2 uM; type: ADME, cell-based, Canis lupus familiaris; conditions: dog, mdck-ii; method in brief: as §2
[24] = system: MDR1; test: Permeability across basolateral to apical side in MDCK2-MDR1 cells at 2 uM; type: ADME, cell-based, Canis lupus familiaris, MDCK-II; conditions: dog, MDCK-MDR1; read-out: permeability; method in brief: as §2
[25] = Drug elimination rate in wildtype FVB mouse at 10 mg/kg, po; type: ADME, organism-based; design: dose 10 mg/kg, route oral; conditions: in vivo; method in brief: as §1
[26] = system: MDR1; test: Drug recovery in MDCK2-MDR1 cells at 2 uM; type: ADME, cell-based, Canis lupus familiaris, MDCK-II; conditions: dog, MDCK-MDR1; read-out: Drug recovery; method in brief: as §2
[27] = Cmax in MDR1a/b(-/-) FVB mouse at 10 mg/kg, po; type: ADME, organism-based; design: dose 10 mg/kg, route oral; conditions: in vivo; method in brief: as §1
[28] = AUC (0 to infinity) in MDR1a/b(-/-) FVB mouse at 10 mg/kg, po; type: ADME, organism-based; design: time infinity, dose 10 mg/kg, route oral; conditions: plasma; method in brief: as §1
[29] = Efflux ratio of permeability from basolateral to apical side over apical to basolateral side in human Caco2 cells at 2 uM; type: ADME, cell-based; conditions: Caco-2; method in brief: as §2
[30] = Half life in wildtype FVB mouse at 10 mg/kg, po; type: ADME, organism-based; design: dose 10 mg/kg, route oral; conditions: in vivo; method in brief: as §1
[31] = system: MDR1; test: Efflux ratio of permeability from basolateral to apical side over apical to basolateral side in MDCK2-MDR1 cells at 2 uM; type: ADME, cell-based, Canis lupus familiaris; conditions: dog, MDCK-MDR1; method in brief: as §2
[32] = Drug uptake in human Caco2 cells assessed as intracellular level measured per mg of protein at 2 uM in presence of 50 uM verapamil P-gp inhibitor; type: ADME, cell-based; conditions: caco-2, 2 µM; method in brief: as §3
[33] = Permeability across apical to basolateral side in human Caco2 cells at 2 uM; type: ADME, cell-based; conditions: Caco-2, read-out: permeability; method in brief: as §2
[34] = Cytotoxicity against mouse LM1 cells assessed as cell growth inhibition after 48 hrs by MTT assay; type: functional, cell-based; conditions: LM1, 48 h
[35] = Efflux ratio of permeability from basolateral to apical side over apical to basolateral side in human Caco2 cells; conditions: Caco-2
[36] = Permeability across apical to basolateral side in human Caco2 cells; conditions: Caco-2

CC(C)=CCC[C@](C)(O[C@@H]1O[C@H](CO)[C@@H](O)[C@H](O)[C@H]1O)[C@H]1CC[C@]2(C)[C@@H]1[C@H](O)C[C@@H]1[C@@]3(C)CC[C@H](O[C@@H]4O[C@H](CO)[C@@H](O)[C@H](O)[C@H]4O)C(C)(C)[C@@H]3CC[C@]12C
growth inhibition (GI) [1]: inactive

CC(C)=CCC[C@](C)(O[C@@H]1O[C@H](CO)[C@@H](O)[C@H](O)[C@H]1O)[C@H]1CC[C@]2(C)[C@@H]1[C@H](O)C[C@@H]1[C@@]3(C)CC[C@H](O)C(C)(C)[C@@H]3CC[C@]12C
Cmax [2]: 130 nM
half-life [3]: 1120 min
k el [4]: 1.11e-05 s⁻¹
Papp A→B at 2 µM [5]: 0.58 ×10⁻⁶ cm/s
MRT inf [6]: 7.82 h
Tmax [7]: 5.6 h
AUC [8]: 0.66 µM·h
Drug uptake [9]: 0.01 nmol/mg
Drug uptake [10]: 0.15 nmol/mg
Papp A→B at 2 µM [11]: 1.84 ×10⁻⁶ cm/s
Drug uptake [12]: 0.27 nmol/mg
Tmax [13]: 2.8 h
MRT inf [14]: 30.7 h
AUC [15]: 7.7 µM·h
Papp B→A at 2 µM [16]: 1.13 ×10⁻⁶ cm/s
bioavailability [17]: 5%
Papp B→A at 2 µM [18]: 31 ×10⁻⁶ cm/s
AUC(0-inf) [19]: 0.75 µM·h
recovery at 2 µM [20]: 85%
recovery at 2 µM [21]: 85%
efflux ratio at 2 µM [22]: 1.8
Drug uptake [23]: 0.08 nmol/mg
Papp B→A at 2 µM [24]: 33.6 ×10⁻⁶ cm/s
k el [25]: 3.61e-05 s⁻¹
recovery at 2 µM [26]: 85%
Cmax [27]: 530 nM
AUC(0-inf) [28]: 17.6 µM·h
efflux ratio at 2 µM [29]: 26.6
half-life [30]: 352 min
efflux ratio at 2 µM [31]: 18.2
Drug uptake [32]: 0.5 nmol/mg
Papp A→B at 2 µM [33]: 1.16 ×10⁻⁶ cm/s
IC50 [34]: 18.4 µM

C[C@H]1O[C@@H](O[C@H]2[C@@H](O)C[C@H](O[C@H]3[C@@H](O)C[C@H](O[C@H]4CC[C@@]5(C)[C@H](CC[C@@H]6[C@@H]5C[C@@H](O)[C@]5(C)[C@@H](C7=CC(=O)OC7)CC[C@]65O)C4)O[C@@H]3C)O[C@@H]2C)C[C@H](O)[C@@H]1O [DIGOXIN]
efflux ratio [35]: 21
Papp A→B at 2 µM [11]: 0.298 ×10⁻⁶ cm/s
Papp A→B [36]: 1.48 ×10⁻⁶ cm/s
efflux ratio at 2 µM [31]: 64
